pIC50, pKd, pKi: −log10 of the molar value. Activity calls are given as the source filed them. The calls are words filed in the database; no cut-off is given here.
Legend:
[1] = Inhibition of beta-lactamase IMP-1 (unknown origin) expressed in Escherichia coli LZ2310 assessed as potentiation of ceftazidime antibacterial activity by measuring ceftazidime induced diameter of inhibition zone at 320 uM incubated for 18 hrs by disk diffusion method (reference value: 9 mm)
Summary of the method: (§1)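 Efflux-deficient E. coli LZ2310 (NorE, MdfA, AcrA knocked out) carrying pLB-II with the cloned MBL gene. Mueller-Hinton, CLSI disk diffusion; antibiotic disks (30 µg cefoxitin for VIM-2, 10 µg ampicillin for VIM-4, 30 µg ceftazidime for NDM-1/IMP-1) loaded with inhibitor in DMSO (≤15 µL). Zone diameter after 18 h, 35 ± 1 °C; DMSO and 220 µg EDTA controls. Triplicate.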

[2] = Inhibition of beta-lactamase NDM1 (unknown origin) expressed in Escherichia coli BL21(DE3) using cefotaxime/nitrocefin as substrate by measuring substrate hydrolysis by spectrophotometric analysis
Summary of the method: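 His-tagged enzyme from E. coli BL21(DE3) pET-15b, affinity-purified, 1-70 nM final. Reporter substrate 120 μM cefotaxime (260 nm) or 100 μM nitrocefin (482 nm), 30 °C, 50 mM HEPES pH 7.5. Inhibitor 0.5–1,000 μM final; competitive Ki from v0/vi vs [I] slope or Dixon plot. Triplicate.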

[3] = Inhibition of beta-lactamase CphA (unknown origin) expressed in Escherichia coli BL21(DE3) using imipenem as substrate by measuring substrate hydrolysis by spectrophotometric analysis
Summary of the method: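 Enzyme 0.2–0.8 nM in 15 mM cacodylate pH 6.5, no added zinc, pre-incubated 30 min at 21 °C with inhibitor (100 μM screen). Imipenem substrate added from 10 mM stock; hydrolysis at 300 nm, 30 °C. Residual activity vs three uninhibited samples; Ki (1–100 μM inhibitor) by Hanes linearization, competitive model. Triplicate.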

[4] = Binding affinity to beta-lactamase VIM-2 expressed in Escherichia coli BL21(DE3) assessed as dissociation constant at 25 degC by isothermal titration calorimetry
Summary of the method: (§2)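 VIM-2 (19 μM) in 10 mM HEPES-NaOH, 0.15 M NaCl, 50 μM ZnSO4, pH 7.5, DMSO matched to ligand (1-2% final). One 0.5 μl then 19 × 2 μl injections of compound (200-400 μM), 150 s apart, 25 °C. Buffer dilution heats subtracted; nonlinear least-squares fit for n, Ka, ΔH; compound concentration adjusted in fitting so n ≈ 1.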

[5] = Binding affinity to beta-lactamase VIM-2 expressed in Escherichia coli BL21(DE3) assessed as Gibbs free energy at 25 degC by isothermal titration calorimetry; summary of the method: as §2
[6] = Inhibition of beta-lactamase VIM-2 (unknown origin) expressed in Escherichia coli XL-1 assessed as potentiation of cefoxitin antibacterial activity by measuring cefoxitin induced diameter of inhibition zone at 320 uM incubated for 18 hrs by disk diffusion method (reference value: 8 mm)
Summary of the method: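 Wild-type efflux E. coli XL-1 Blue transformed with pLB-II-VIM-2. Mueller-Hinton disk diffusion per CLSI, 30 µg cefoxitin disks loaded with inhibitor dissolved in DMSO (≤15 µL). Growth-inhibition zone measured after 18 h at 35 ± 1 °C; DMSO negative and 220 µg EDTA positive controls. Triplicate.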

[7] = Inhibition of beta-lactamase L1 (unknown origin) expressed in Escherichia coli BL21(DE3) using nitrocefin as substrate by measuring substrate hydrolysis preincubated for 30 mins by spectrophotometric analysis
Summary of the method: (§3)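 Enzyme 0.2–0.8 nM in 25 mM HEPES pH 7.5 with 50 μM ZnCl2 final, pre-incubated 30 min at 21 °C with inhibitor (100 μM screen). Nitrocefin 100 μM final, read at 482 nm, 30 °C. Residual activity vs three uninhibited samples; Ki (1–100 μM inhibitor) from Hanes linearization, competitive model. Triplicate.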

[8] = Inhibition of beta-lactamase IMP-1 (unknown origin) expressed in Escherichia coli BL21(DE3) using imipenem as substrate by measuring substrate hydrolysis by spectrophotometric analysis
Summary of the method: (§4)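 Purified enzyme (overproduced in E. coli BL21(DE3), pET-9a; ion-exchange and gel filtration), 1-70 nM final. Reporter substrate 150 μM imipenem, read at 300 nm, 30 °C, 50 mM HEPES pH 7.5. Single-point screen at 100 or 200 μM; Ki from v0/vi vs [I] (0.5–1,000 μM final) assuming competitive inhibition, or Dixon plot. Triplicate.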

[9] = Binding affinity to beta-lactamase VIM-2 expressed in Escherichia coli BL21(DE3) assessed as change in enthalpy at 25 degC by isothermal titration calorimetry; summary of the method: as §2
[10] = Inhibition of beta-lactamase VIM2 (unknown origin) expressed in Escherichia coli BL21(DE3) using imipenem as substrate by measuring substrate hydrolysis by spectrophotometric analysis; summary of the method: as §4
[11] = Binding affinity to beta-lactamase VIM-2 expressed in Escherichia coli BL21(DE3) assessed as change in entropy at 25 degC by isothermal titration calorimetry; summary of the method: as §2
[12] = Inhibition of beta-lactamase VIM-2 (unknown origin) expressed in Escherichia coli LZ2310 assessed as potentiation of cefoxitin antibacterial activity by measuring cefoxitin induced diameter of inhibition zone at 320 uM incubated for 18 hrs by disk diffusion method (reference value: 14 mm); summary of the method: as §1
[13] = Binding affinity to beta-lactamase VIM-2 expressed in Escherichia coli BL21(DE3) assessed as association constant at 25 degC by isothermal titration calorimetry; summary of the method: as §2
[14] = Inhibition of beta-lactamase VIM4 (unknown origin) expressed in Escherichia coli BL21(DE3) using imipenem as substrate by measuring substrate hydrolysis by spectrophotometric analysis; summary of the method: as §4
[15] = Inhibition of beta-lactamase L1 (unknown origin) expressed in Escherichia coli BL21(DE3) using nitrocefin as substrate by measuring substrate hydrolysis at 200 uM preincubated for 30 mins by spectrophotometric analysis
[16] = Inhibition of beta-lactamase VIM-2 (unknown origin) expressed in Escherichia coli LZ2310 assessed as potentiation of cefoxitin antibacterial activity by measuring cefoxitin induced diameter of inhibition zone at 80 uM incubated for 18 hrs by disk diffusion method (reference value: 14 mm); summary of the method: as §1
[17] = Inhibition of beta-lactamase L1 (unknown origin) expressed in Escherichia coli BL21(DE3) using nitrocefin as substrate by measuring substrate hydrolysis at 100 uM preincubated for 30 mins by spectrophotometric analysis; summary of the method: as §3
[18] = Inhibition of beta-lactamase NDM-1 (unknown origin) expressed in Escherichia coli LZ2310 assessed as potentiation of ceftazidime antibacterial activity by measuring ceftazidime induced diameter of inhibition zone at 80 uM incubated for 18 hrs by disk diffusion method (reference value: 15 mm); summary of the method: as §1
[19] = Inhibition of beta-lactamase VIM4 (unknown origin) expressed in Escherichia coli BL21(DE3) using imipenem as substrate by measuring substrate hydrolysis at 200 uM by spectrophotometric analysis; summary of the method: as §4
Escherichia coli [20] = test: Synergistic antibacterial activity against NDM-1 producing Escherichia coli assessed ass MIC of ceftazidime/avibactam at 32 ug/ml by broth microdilution method; format: functional; details: dose 32 µg/ml
Summary of the method: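 MIC of ceftazidime-avibactam (avibactam fixed at 4 µg/mL) by CLSI broth microdilution in Mueller-Hinton broth. Used the NDM-1-producing multidrug-resistant E. coli clinical isolate SI-001M at 5 × 10⁴ CFU/well, with and without inhibitor at a fixed 32 µg/ml. No colistin added. Triplicate determinations.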

[21] = Inhibition of beta-lactamase VIM2 (unknown origin) expressed in Escherichia coli BL21(DE3) using imipenem as substrate by measuring substrate hydrolysis at 200 uM by spectrophotometric analysis; summary of the method: as §4
[22] = Inhibition of beta-lactamase VIM2 (unknown origin) expressed in Escherichia coli BL21(DE3) using imipenem as substrate by measuring substrate hydrolysis at 100 uM by spectrophotometric analysis; summary of the method: as §4
[23] = Inhibition of beta-lactamase VIM4 (unknown origin) expressed in Escherichia coli BL21(DE3) using imipenem as substrate by measuring substrate hydrolysis at 100 uM by spectrophotometric analysis; summary of the method: as §4
Escherichia coli [24] = test: Synergistic antibacterial activity against NDM-1 producing Escherichia coli assessed as MIC of ceftazidime at 32 ug/ml by broth microdilution method; format: functional; details: dose 32 µg/ml
Escherichia coli [25] = test: Synergistic antibacterial activity against NDM-1 producing Escherichia coli assessed as MIC of imipenem at 32 ug/ml by broth microdilution method; format: functional; details: dose 32 µg/ml
Escherichia coli [26] = test: Antibacterial activity against NDM-1 producing Escherichia coli in presence of colistin by broth microdilution method.; format: functional
[27] = biological target: Hydroxyacylglutathione hydrolase (Homo sapiens); test: Inhibition of human Glyoxalase II expressed in Escherichia coli BL21 (DE3)
Escherichia coli [28] = test: Synergistic antibacterial activity against NDM-1 producing Escherichia coli assessed as MIC of meropenem at 32 ug/ml by broth microdilution method; format: functional; details: dose 32 µg/ml
[29] = Inhibition of beta-lactamase NDM1 (unknown origin) expressed in Escherichia coli BL21(DE3) using cefotaxime/nitrocefin as substrate by measuring substrate hydrolysis at 100 uM by spectrophotometric analysis
[30] = Inhibition of beta-lactamase IMP-1 (unknown origin) expressed in Escherichia coli BL21(DE3) using imipenem as substrate by measuring substrate hydrolysis at 200 uM by spectrophotometric analysis; summary of the method: as §4
[31] = Inhibition of beta-lactamase IMP-1 (unknown origin) expressed in Escherichia coli BL21(DE3) using imipenem as substrate by measuring substrate hydrolysis at 100 uM by spectrophotometric analysis; summary of the method: as §4
[32] = Inhibition of beta-lactamase NDM1 (unknown origin) expressed in Escherichia coli BL21(DE3) using cefotaxime/nitrocefin as substrate by measuring substrate hydrolysis at 200 uM by spectrophotometric analysis

| Compound | inhibition zone (IZ) [1] [mm] | pKi [2] | inhibition zone (IZ) [6] [mm] | pKi [8] | pKi [10] | inhibition zone (IZ) [12] [mm] | pKi [14] | inhibition [15] | inhibition [17] | inhibition zone (IZ) [18] [mm] | inhibition [21] | inhibition [22] | further results |
| --- | --- | --- | --- | --- | --- | --- | --- | --- | --- | --- | --- | --- | --- |
| O=C(O)c1ccccc1/C=N/n1c(-c2cccc(-c3ccccc3)c2)n[nH]c1=S | 9 | 5.38 | 9 | 4.75 | 6.70 | 15 | 7.40 |  |  |  |  |  | pKi [3]: 5.40; pKd [4]: 7.17; deltaG [5]: -9.8 kcal/mol; pKi [7]: 6.22; deltaH [9]: -7.2 kcal/mol; -TdeltaS [11]: 2.6 kcal/mol; Ka [13]: 1.5 10^7/M |
| Oc1ccc(/C=N/n2c(-c3ccccc3-c3ccccc3)n[nH]c2=S)c(O)c1 |  | 5.19 |  | 4.92 | 5.35 |  | 5.05 | inactive | inactive | 15 |  |  | inhibition zone (IZ) [16]: 14 mm |
| S=c1[nH]nc(-c2cccc(-c3ccccc3)c2)n1/N=C/c1ccc(OCc2ccccc2)cc1 |  | 5.74 |  | 5.05 |  |  |  | inactive | inactive | 15 | inactive | inactive | inhibition [19]: inactive; MIC (Escherichia coli [20]): > 256 µg/mL; inhibition [23]: inactive; MIC (Escherichia coli [24]): > 256 µg/mL; MIC (Escherichia coli [25]): 8 µg/mL; MIC (Escherichia coli [26]): > 256 µg/mL; pIC50 [27]: 4.63; MIC (Escherichia coli [28]): 64 µg/mL |
| S=c1[nH]nc(-c2ccc(-c3ccccc3)cc2)n1/N=C/c1ccc(OCc2ccccc2)cc1 | 11 |  | 10 | 4.94 |  | 16 |  | inactive | inactive |  | inactive | inactive | inhibition [19]: inactive; inhibition [29]: 64%; inhibition [23]: inactive |
| O=C(O)c1ccccc1/C=N/n1c(-c2ccc(-c3ccccc3)cc2)n[nH]c1=S |  | 5.89 |  | 4.49 | 5.60 |  | 5.40 |  |  | 15 |  |  | MIC (Escherichia coli [20]): > 256 µg/mL; inhibition zone (IZ) [16]: 15 mm; pKi [7]: 6.05; MIC (Escherichia coli [24]): > 256 µg/mL; MIC (Escherichia coli [25]): 8 µg/mL; MIC (Escherichia coli [26]): > 256 µg/mL; MIC (Escherichia coli [28]): 32 µg/mL |
| O=C(O)c1ccccc1/C=N/n1c(-c2ccc(Cl)cc2)n[nH]c1=S |  | 5.12 |  |  |  |  | 5.15 |  | 60% | 15 | inactive | inactive | inhibition [30]: inactive; inhibition [31]: inactive |
| O=C(O)c1ccccc1/C=N/n1c(-c2ccccc2O)n[nH]c1=S | 12 |  | 10 |  | 5.66 | 17 | 5.52 |  | 40% |  |  |  | inhibition [30]: inactive; inhibition [29]: inactive; inhibition [31]: inactive; inhibition [32]: inactive |
